ChEMBL document CHEMBL4196006, “Aryl thiosemicarbazones for the treatment of trypanosomatidic infections” (Eur J Med Chem, 2018)
The source made the active and inactive calls. The rule behind the calls is not given here.

How the values were obtained:
[1] = Cytotoxicity against human 786-O cells assessed as inhibition of mitochondrial viability at 10 uM after 6 hrs by CMXRos staining based assay relative to control; assay type: cell-based, 786-0; settings: read-out: INH
How it was run: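 Mitochondrial toxicity monitored by MitoTracker Red CMXRos uptake and high-content imaging; compound at 10 μM, triplicate.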

Aurora kinase B = Aurora kinase B (Homo sapiens, UniProt Q96GD4); assay: Inhibition of recombinant full-length human aurora B kinase expressed in baculovirus system at 10 uM using MBP as substrate incubated for 45 mins by ADP-glo kinase assay; settings: probe MBP
How it was run: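 Aurora B activity measured as ADP formation via coupled luciferase ADP-Glo luminescence; single-point at 10 μM, triplicate.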

[2] = molecular target: T1, Pteridine reductase 1 (Leishmania major) (UniProt Q01782); assay: Inhibition of Leishmania major PTR1 at 50 uM using H2B as substrate in presence of NADPH by photometric analysis relative to control
T1 sequence (whole entry): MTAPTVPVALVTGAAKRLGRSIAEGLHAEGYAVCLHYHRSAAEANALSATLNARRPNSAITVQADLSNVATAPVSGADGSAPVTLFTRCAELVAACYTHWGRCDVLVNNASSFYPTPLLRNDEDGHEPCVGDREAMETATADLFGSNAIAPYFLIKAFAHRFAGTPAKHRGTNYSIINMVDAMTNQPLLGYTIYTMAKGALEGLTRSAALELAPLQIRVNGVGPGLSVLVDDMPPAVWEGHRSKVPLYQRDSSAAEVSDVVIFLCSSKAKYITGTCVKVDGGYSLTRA

Trypanosoma brucei [3] = assay: Antitrypanosomal activity against Trypanosoma brucei Lister 427 bloodstream form assessed as parasite growth inhibition at 50 uM after 72 hrs by SYBR Green assay relative to control; assay type: functional; settings: for inhibition of growth at 50 µM: Lister 427, 72 h, read-out: GI
[4] = Cytotoxicity against human WI38 cells assessed as growth inhibition at 10 uM after 48 hrs by CellTiter-Glo assay relative to control; values are per cent of control; settings: WI38 cells
hERG (KCNH2) = hERG (KCNH2) (Homo sapiens, UniProt Q12809); assay: Inhibition of human ERG at 10 uM incubated for 2 hrs by fluorescence polarisation assay relative to control
Trypanosoma brucei [5] = assay: Potentiation of methotrexate-induced antitrypanosomal activity against Trypanosoma brucei Lister 427 bloodstream form at 10 uM after 72 hrs by resazurin dye-based assay; assay type: functional
Trypanosoma cruzi = assay: Antitrypanosomal activity against Trypanosoma cruzi amastigote form infected in human U2OS cells assessed as parasite growth inhibition at 50 uM after 72 hrs relative to control; assay type: functional; settings: for inhibition of growth at 50 µM: read-out: GI
How it was run: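 U2OS monolayers grown for 24 h, then infected with tissue-derived trypomastigotes of T. cruzi Y strain. Compounds were added 24 h after infection at 50 μM (single-point) or in dose-response, with 72 h exposure. Plates were fixed, stained and analysed by high-content imaging; activity was normalized to infected and non-infected controls. Means of at least two experiments; benznidazole as reference.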

[6] = Cytotoxicity against human U2OS cells assessed as viable cells at 50 uM after 72 hrs by MTT assay relative to control; assay type: cell-based; settings: read-out: Activity
CYP1A2 = molecular target: T2, CYP1A2 (Homo sapiens, UniProt P05177); assay: Inhibition of human microsomal CYP1A2 expressed in baculovirus infected BTI-TN-5B1-4 cells at 10 uM incubated for 30 mins by luciferase assay relative to control; assay type: ADME
T2 sequence (P05177 whole entry): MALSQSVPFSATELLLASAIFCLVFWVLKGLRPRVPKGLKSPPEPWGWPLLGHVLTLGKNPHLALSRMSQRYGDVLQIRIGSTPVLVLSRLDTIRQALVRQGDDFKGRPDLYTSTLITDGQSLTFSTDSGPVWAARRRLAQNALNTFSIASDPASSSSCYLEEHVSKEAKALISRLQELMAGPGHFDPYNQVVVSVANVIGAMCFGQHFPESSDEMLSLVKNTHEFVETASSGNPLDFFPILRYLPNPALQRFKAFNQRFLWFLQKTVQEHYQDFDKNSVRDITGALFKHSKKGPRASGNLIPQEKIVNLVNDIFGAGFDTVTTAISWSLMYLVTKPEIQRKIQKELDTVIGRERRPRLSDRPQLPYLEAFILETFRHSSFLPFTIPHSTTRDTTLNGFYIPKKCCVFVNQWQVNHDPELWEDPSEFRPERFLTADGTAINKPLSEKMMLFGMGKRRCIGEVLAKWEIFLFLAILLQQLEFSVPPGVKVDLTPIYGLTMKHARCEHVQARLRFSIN
How it was run: (§1)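 CYP1A2, 2C9, 2C19, 2D6 and 3A4 in microsomes from baculovirus-infected insect cells, each with a P450-Glo luminogenic substrate. Inhibition read as loss of light; single-point at 10 μM, triplicate.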

CYP2C19 = CYP2C19 (Homo sapiens, UniProt P33261); assay: Inhibition of human microsomal CYP2C19 expressed in baculovirus infected BTI-TN-5B1-4 cells at 10 uM incubated for 30 mins by luciferase assay relative to control; assay type: ADME; how it was run: as §1
[7] = molecular target: T3, Pteridine reductase, putative (Trypanosoma brucei) (UniProt Q581W1); assay: Inhibition of Trypanosoma brucei PTR1 at 50 uM using H2B as substrate in presence of NADPH by photometric analysis relative to control
T3 sequence (whole entry): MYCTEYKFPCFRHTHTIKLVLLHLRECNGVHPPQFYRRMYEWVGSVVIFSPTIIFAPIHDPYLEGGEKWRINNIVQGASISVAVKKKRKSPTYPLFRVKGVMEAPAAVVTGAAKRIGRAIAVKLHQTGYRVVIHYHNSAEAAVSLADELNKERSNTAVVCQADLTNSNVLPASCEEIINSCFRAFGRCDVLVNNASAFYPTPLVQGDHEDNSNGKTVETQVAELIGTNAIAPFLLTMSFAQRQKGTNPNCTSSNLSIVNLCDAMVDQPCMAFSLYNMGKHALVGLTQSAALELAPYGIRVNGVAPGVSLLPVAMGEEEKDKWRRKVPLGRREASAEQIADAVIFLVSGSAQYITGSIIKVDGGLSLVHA

CYP2C9 = CYP2C9 (Homo sapiens, UniProt P11712); assay: Inhibition of human microsomal CYP2C9 expressed in baculovirus infected BTI-TN-5B1-4 cells at 10 uM incubated for 30 mins by luciferase assay relative to control; assay type: ADME; how it was run: as §1
Leishmania infantum = assay: Antileishmanial activity against Leishmania infantum amastigote form assessed as parasite growth inhibition at 50 uM after 72 hrs by steady-Glo reagent based assay relative to control; assay type: functional; settings: for inhibition of growth at 50 µM: read-out: GI
How it was run: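 Intramacrophage L. infantum amastigotes in THP-1-derived macrophages, tested at 50 μM or in dose-response. Plates held 72 h at 37 °C, 5% CO2. Medium was replaced by PBS, macrophages lysed, and parasites read by Steady-Glo luminescence. High-content imaging gave host cell number, infection ratio (infected/total cells) and parasites per infected cell. Values are means of at least two independent experiments.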

Trypanosoma brucei [8] = assay: Potentiation of methotrexate-induced antitrypanosomal activity against Trypanosoma brucei Lister 427 bloodstream form at 10 uM after 72 hrs by resazurin dye-based assay relative to control; assay type: functional
CYP2D6 = CYP2D6 (Homo sapiens, UniProt P10635); assay: Inhibition of human microsomal CYP2D6 expressed in baculovirus infected BTI-TN-5B1-4 cells at 10 uM incubated for 30 mins by luciferase assay relative to control; assay type: ADME; how it was run: as §1
Trypanosoma brucei [9] = assay: Antitrypanosomal activity against Trypanosoma brucei Lister 427 bloodstream form at 10 uM after 72 hrs by resazurin dye-based assay relative to control; assay type: functional
[10] = Cytotoxicity against human A549 cells assessed as growth inhibition at 10 uM after 48 hrs by CellTiter-Glo assay relative to control; values are per cent of control; settings: A549 cells
CYP3A4 = CYP3A4 (Homo sapiens, UniProt P08684); assay: Inhibition of human microsomal CYP3A4 expressed in baculovirus infected BTI-TN-5B1-4 cells at 10 uM incubated for 30 mins by luciferase assay relative to control; assay type: ADME; how it was run: as §1
[11] = Cytotoxicity against human THP1 cells assessed as viable cells at 100 uM after 72 hrs by MTT assay relative to control; assay type: cell-based, THP-1; settings: read-out: Activity
How it was run: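 THP-1-derived macrophages exposed to compounds for 72 h, tested at 100 μM or in dose-response; viability read by MTT colorimetric assay.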

Aurora kinase B, sequence (Q96GD4 whole entry): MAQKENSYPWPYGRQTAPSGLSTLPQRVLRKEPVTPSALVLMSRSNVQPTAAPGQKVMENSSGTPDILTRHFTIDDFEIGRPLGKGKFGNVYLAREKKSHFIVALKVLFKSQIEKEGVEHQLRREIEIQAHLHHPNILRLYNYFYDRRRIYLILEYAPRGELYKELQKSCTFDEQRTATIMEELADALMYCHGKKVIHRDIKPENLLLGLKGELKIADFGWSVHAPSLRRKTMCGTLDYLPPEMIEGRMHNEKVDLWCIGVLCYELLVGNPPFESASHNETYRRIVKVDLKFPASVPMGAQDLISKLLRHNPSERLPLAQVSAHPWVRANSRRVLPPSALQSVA
CYP3A4, sequence (P08684 whole entry): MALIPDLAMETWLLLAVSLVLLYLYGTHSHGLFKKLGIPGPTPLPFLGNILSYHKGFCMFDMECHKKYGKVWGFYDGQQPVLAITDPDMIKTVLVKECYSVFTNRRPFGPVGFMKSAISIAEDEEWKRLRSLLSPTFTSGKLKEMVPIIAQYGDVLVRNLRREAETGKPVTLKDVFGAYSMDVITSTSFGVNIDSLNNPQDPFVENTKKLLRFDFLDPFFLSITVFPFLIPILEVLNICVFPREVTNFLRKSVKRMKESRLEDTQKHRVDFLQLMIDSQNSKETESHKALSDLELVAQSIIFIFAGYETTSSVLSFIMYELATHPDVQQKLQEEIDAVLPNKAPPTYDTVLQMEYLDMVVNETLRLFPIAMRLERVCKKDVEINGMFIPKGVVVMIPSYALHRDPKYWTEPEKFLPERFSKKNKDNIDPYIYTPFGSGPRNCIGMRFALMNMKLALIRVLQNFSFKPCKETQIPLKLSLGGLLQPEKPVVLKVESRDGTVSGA
CYP2C9, sequence (P11712 whole entry): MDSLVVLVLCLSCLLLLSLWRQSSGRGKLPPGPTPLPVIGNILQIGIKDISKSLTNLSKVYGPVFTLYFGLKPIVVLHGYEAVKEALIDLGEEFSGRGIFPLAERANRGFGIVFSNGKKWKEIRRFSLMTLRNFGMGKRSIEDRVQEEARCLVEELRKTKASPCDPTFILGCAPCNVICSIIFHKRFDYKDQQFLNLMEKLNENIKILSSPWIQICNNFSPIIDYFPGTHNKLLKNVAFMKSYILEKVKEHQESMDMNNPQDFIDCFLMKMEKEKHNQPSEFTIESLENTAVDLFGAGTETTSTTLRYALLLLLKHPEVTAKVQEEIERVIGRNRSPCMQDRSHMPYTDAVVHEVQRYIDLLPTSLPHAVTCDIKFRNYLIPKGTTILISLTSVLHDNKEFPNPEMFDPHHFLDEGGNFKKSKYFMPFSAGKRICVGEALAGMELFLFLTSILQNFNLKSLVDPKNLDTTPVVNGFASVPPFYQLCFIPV
hERG (KCNH2), sequence (Q12809 whole entry): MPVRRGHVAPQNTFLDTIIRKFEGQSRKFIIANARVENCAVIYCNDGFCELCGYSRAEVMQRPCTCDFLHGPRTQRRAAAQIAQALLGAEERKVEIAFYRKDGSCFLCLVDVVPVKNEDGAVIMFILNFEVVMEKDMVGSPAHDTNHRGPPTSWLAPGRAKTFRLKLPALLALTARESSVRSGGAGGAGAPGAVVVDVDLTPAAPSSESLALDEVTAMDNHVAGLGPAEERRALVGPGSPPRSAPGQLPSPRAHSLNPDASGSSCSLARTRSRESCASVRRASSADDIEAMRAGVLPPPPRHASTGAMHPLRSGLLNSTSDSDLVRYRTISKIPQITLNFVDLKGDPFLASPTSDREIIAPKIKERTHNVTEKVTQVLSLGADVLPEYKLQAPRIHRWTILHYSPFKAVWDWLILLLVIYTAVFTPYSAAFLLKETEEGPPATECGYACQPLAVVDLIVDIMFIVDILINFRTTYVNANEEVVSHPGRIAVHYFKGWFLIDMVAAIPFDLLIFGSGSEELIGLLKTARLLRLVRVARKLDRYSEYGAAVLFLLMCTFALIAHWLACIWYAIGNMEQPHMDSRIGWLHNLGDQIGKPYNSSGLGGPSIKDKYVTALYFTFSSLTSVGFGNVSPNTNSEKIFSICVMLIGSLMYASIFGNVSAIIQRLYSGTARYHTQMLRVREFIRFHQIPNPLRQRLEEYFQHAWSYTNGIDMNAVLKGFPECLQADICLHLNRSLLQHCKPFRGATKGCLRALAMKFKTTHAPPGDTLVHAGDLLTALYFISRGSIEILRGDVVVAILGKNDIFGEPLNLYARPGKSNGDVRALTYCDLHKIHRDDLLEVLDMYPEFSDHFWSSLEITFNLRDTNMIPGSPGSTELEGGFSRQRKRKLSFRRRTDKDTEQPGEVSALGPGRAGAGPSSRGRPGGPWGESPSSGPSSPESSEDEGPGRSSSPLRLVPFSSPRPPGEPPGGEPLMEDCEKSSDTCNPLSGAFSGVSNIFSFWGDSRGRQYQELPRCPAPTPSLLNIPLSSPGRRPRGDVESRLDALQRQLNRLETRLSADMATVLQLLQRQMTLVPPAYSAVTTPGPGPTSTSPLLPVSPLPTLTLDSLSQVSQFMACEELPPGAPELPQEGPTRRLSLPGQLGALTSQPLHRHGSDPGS
CYP2C19, sequence (P33261 whole entry): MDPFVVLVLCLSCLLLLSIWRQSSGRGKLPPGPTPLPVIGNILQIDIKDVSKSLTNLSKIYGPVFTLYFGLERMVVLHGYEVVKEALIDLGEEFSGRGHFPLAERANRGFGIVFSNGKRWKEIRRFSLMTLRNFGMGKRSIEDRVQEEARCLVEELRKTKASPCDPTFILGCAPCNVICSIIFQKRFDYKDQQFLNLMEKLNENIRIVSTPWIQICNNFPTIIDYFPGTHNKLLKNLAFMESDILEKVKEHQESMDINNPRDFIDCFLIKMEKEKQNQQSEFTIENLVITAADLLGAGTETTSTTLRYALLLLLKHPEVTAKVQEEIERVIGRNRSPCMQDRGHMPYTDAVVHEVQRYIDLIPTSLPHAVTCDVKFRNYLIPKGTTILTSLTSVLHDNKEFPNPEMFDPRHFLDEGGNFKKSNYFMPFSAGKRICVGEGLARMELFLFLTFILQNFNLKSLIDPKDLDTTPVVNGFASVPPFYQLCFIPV
CYP2D6, sequence (P10635 whole entry): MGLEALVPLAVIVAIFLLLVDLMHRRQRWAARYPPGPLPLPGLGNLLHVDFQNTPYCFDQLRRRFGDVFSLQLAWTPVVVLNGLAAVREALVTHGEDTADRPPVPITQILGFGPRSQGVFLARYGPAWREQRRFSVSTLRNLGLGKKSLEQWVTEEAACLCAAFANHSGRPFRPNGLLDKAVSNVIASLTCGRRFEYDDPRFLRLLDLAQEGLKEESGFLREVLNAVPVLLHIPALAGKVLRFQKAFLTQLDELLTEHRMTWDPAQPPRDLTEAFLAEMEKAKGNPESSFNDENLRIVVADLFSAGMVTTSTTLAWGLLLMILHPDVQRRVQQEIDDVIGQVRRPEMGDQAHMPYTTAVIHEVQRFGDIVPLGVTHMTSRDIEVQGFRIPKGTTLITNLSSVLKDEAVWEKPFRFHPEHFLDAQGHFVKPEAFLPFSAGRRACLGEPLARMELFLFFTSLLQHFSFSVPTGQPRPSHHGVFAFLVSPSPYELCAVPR

Compound | inhibition at 0.75 h, 10 µM (Aurora kinase B) [%] | inhibition [2] [%] | inhibition at 0.5 h, 10 µM (CYP1A2) [%] | inhibition at 0.5 h, 10 µM (CYP2C19) [%] | inhibition [7] | inhibition at 0.5 h, 10 µM (CYP2C9) [%] | inhibition at 0.5 h, 10 µM (CYP2D6) [%] | inhibition at 0.5 h, 10 µM (CYP3A4) [%] | cytotoxicity at 6 h, 10 µM [1] [%] | growth inhibition (GI) (Trypanosoma brucei [3]) | cell growth (% of control) at 48 h, 10 µM [4] [%] | inhibition at 2 h, 10 µM (hERG (KCNH2)) [%] | PF (Trypanosoma brucei [5]) | viability at 72 h, 50 µM [6] [%] | Activity (Trypanosoma brucei [8]) [%] | Activity (Trypanosoma brucei [9]) [%] | cell growth (% of control) at 48 h, 10 µM [10] [%] | viability at 72 h, 100 µM [11] [%] | inhibition of growth at 50 µM (Trypanosoma cruzi) [%] | inhibition of growth at 50 µM (Leishmania infantum) [%] | other results
NC(=S)N/N=C/c1cccc(-c2ccccc2)c1 | -4.25 | 3.5 | 83.9 | -27.2 | 9.25% | 14.7 | 20.6 | 5.26 | 4.4 | – | 111 | 5.99 | 1.77 | 112 | 93.5 | 28.5 | 110 | 45.2 | 20.2 | 35.8 | inhibition of growth at 50 µM (Trypanosoma brucei [3]): 0.9%
N/C(S)=N/N=C/c1ccc(Cl)c(Cl)c1 | -9.56 | 9.38 | 76.8 | -14.9 | inactive | 24.3 | 27.3 | -10.6 | 5.87 | inactive | 107 | -9.32 | 1.36 | 101 | 84 | 37.33 | 100 | 56.4 | 23.1 | 17.6 | –
NC(=S)N/N=C/c1cccc(-c2ccc3c(c2)OCO3)c1 | -3.81 | 0.33 | 101 | 48.4 | 0.16% | 45.3 | 76.9 | 69.7 | 15.7 | – | 91.9 | 9.13 | 1.53 | 81.5 | 96.33 | 38.67 | 111 | 2.61 | 71.3 | 46.9 | inhibition of growth at 50 µM (Trypanosoma brucei [3]): 61.8%
COc1cc(/C=N/NC(N)=S)cc(OC)c1OC | -17.7 | 7.53 | 15.1 | -28.1 | 2.13% | -6.01 | -21 | -30.2 | 4.79 | – | 111 | -1.36 | 1.92 | 65.5 | 51.67 | 2.67 | 140 | 40.2 | – | 7.19 | inhibition of growth at 50 µM (Trypanosoma brucei [3]): 0.21%; growth inhibition (GI) (Trypanosoma cruzi): inactive

Continued, in another order:

inhibition at 0.75 h, 10 µM (Aurora kinase B) [%] | inhibition [2] [%] | inhibition at 0.5 h, 10 µM (CYP1A2) [%] | inhibition at 0.5 h, 10 µM (CYP2C19) [%] | inhibition [7] | inhibition at 0.5 h, 10 µM (CYP2C9) [%] | inhibition at 0.5 h, 10 µM (CYP2D6) [%] | inhibition at 0.5 h, 10 µM (CYP3A4) [%] | Compound | cytotoxicity at 6 h, 10 µM [1] [%] | growth inhibition (GI) (Trypanosoma brucei [3]) | cell growth (% of control) at 48 h, 10 µM [4] [%] | inhibition at 2 h, 10 µM (hERG (KCNH2)) [%] | PF (Trypanosoma brucei [5]) | viability at 72 h, 50 µM [6] [%] | Activity (Trypanosoma brucei [8]) [%] | Activity (Trypanosoma brucei [9]) [%] | cell growth (% of control) at 48 h, 10 µM [10] [%] | viability at 72 h, 100 µM [11] [%] | inhibition of growth at 50 µM (Trypanosoma cruzi) [%] | inhibition of growth at 50 µM (Leishmania infantum) [%] | other results
-7.51 | 4.38 | -13.2 | -35.1 | 1.7% | -19.7 | -54.5 | -27.9 | NC(=S)N/N=C/C(O)C(O)C(O)CO (stereo not given) | -1.92 | inactive | 95.7 | -11.1 | 0.65 | 146 | 16.17 | 0.5 | 129 | 67.6 | – | – | growth inhibition (GI) (Trypanosoma cruzi): inactive; growth inhibition (GI) (Leishmania infantum): inactive
-9.68 | 7.99 | 11.6 | -38.4 | 3.76% | -3.66 | -16.9 | 8.17 | N/C(S)=N/N=C/c1ccc([N+](=O)[O-])cc1 | 0.08 | inactive | 122 | 4.43 | 1.12 | 85.6 | 36.33 | 8.17 | 128 | 75.6 | 40.1 | 19 | –
-0.05 | 7.77 | -0.75 | -63.9 | 26.2% | -9.01 | -24.5 | -4.7 | C/C(=N\NC(N)=S)c1ccc(O)cc1 | 5.9 | inactive | 101 | 3.53 | 2.25 | 90.2 | 87.83 | 14.83 | 126 | 72.2 | 37 | 23.9 | –
